In ChEMBL document CHEMBL1139833, “Synthesis and metabotropic glutamate receptor activity of S-oxidized variants of (-)-4-amino-2-thiabicyclo-[3.1.0]hexane-4,6-dicarboxylate: identification of potent, selective, and orally bioavailable agonists for mGlu2/3 receptors” (J Med Chem, 2007):
Calls of active or inactive are those of the source. The rule behind the calls is not given here.

Key:
[1] = target: T1, Metabotropic glutamate receptor 3 (Homo sapiens, UniProt Q14832); test: Agonist activity at human mGluR3 assessed as effect on cAMP production in RGT cells; assay type: functional, cell-based
Procedure, shortened: (§1)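 cAMP second-messenger responses measured in RGT cells. These are non-neuronal AV12-664 cells coexpressing the glutamate transporter GLAST, to minimize glutamate activity, plus the recombinant human receptor (mGlu2, mGlu3 or mGlu8). Agonist EC50 determined.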

[2] = target: T2, Metabotropic glutamate receptor 2 (Homo sapiens, UniProt Q14416); test: Displacement of [3H]LY341495 from human recombinant mGluR2 in RGT cells; assay type: cell-based
[3] = target: T1, Metabotropic glutamate receptor 3; test: Displacement of [3H]LY341495 from human recombinant mGluR3 in RGT cells; assay type: cell-based
Procedure, shortened: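 Radioligand binding on membranes carrying recombinant human mGlu2 or mGlu3, displacing the antagonist [3H]LY341495. Ki was calculated from IC50 by the Cheng-Prusoff equation. Values are the mean of at least three separate experiments.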

[4] = target: T2, Metabotropic glutamate receptor 2; test: Agonist activity at human mGluR2 assessed as effect on cAMP production in RGT cells; assay type: functional, cell-based; procedure, shortened: as §1
[5] = target: Metabotropic glutamate receptor 8 (Homo sapiens, UniProt O00222); test: Agonist activity at human mGluR8 assessed as effect on cAMP production in RGT cells; assay type: functional, cell-based; procedure, shortened: as §1
[6] = target: Metabotropic glutamate receptor 1 (Homo sapiens) (UniProt Q13255); test: Agonist activity at human mGluR1a assessed as effect on cAMP production in RGT cells upto 100 uM; assay type: functional, cell-based
Procedure, shortened: (§2)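 Compounds were tested at concentrations up to 100 µM for agonist or antagonist effects. Assays used RGT cells, which are AV12-664 cells coexpressing GLAST and recombinant human mGlu1a, mGlu5a, mGlu4a or mGlu7a.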

[7] = target: Metabotropic glutamate receptor 5 (Homo sapiens) (UniProt P41594); test: Agonist activity at human mGluR5a assessed as effect on cAMP production in RGT cells upto 100 uM; assay type: functional, cell-based; procedure, shortened: as §2
[8] = target: Metabotropic glutamate receptor 4 (Homo sapiens) (UniProt Q14833); test: Agonist activity at human mGluR4a assessed as effect on cAMP production in RGT cells upto 100 uM; assay type: functional, cell-based; procedure, shortened: as §2
[9] = target: Metabotropic glutamate receptor 7 (Homo sapiens) (UniProt Q14831); test: Agonist activity at human mGluR7a assessed as effect on cAMP production in RGT cells upto 100 uM; assay type: functional, cell-based; procedure, shortened: as §2
[10] = target: Metabotropic glutamate receptor 1 (Homo sapiens) (UniProt Q13255); test: Antagonist activity against human mGluR1a assessed as effect on cAMP production in RGT cells upto 100 uM; assay type: functional, cell-based; procedure, shortened: as §2
[11] = target: Metabotropic glutamate receptor 5 (Homo sapiens) (UniProt P41594); test: Antagonist activity against human mGluR5a assessed as effect on cAMP production in RGT cells upto 100 uM; assay type: functional, cell-based; procedure, shortened: as §2
[12] = target: Metabotropic glutamate receptor 4 (Homo sapiens) (UniProt Q14833); test: Antagonist activity against human mGluR4a assessed as effect on cAMP production in RGT cells upto 100 uM; assay type: functional, cell-based; procedure, shortened: as §2
[13] = target: Metabotropic glutamate receptor 7 (Homo sapiens) (UniProt Q14831); test: Antagonist activity against human mGluR7a assessed as effect on cAMP production in RGT cells upto 100 uM; assay type: functional, cell-based; procedure, shortened: as §2
Rattus norvegicus [14] = test: Plasma concentration in Fischer 344 rat at 10 mg/kg, po after 0.5 hrs; assay type: ADME, organism-based; set-up: dose 10 mg/kg, route oral; settings: in vivo
Procedure, shortened: (§3)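 Plasma levels in fasted male Fischer 344 rats after a 10 mg/kg oral dose in pH 7 water (NaOH), quantified by positive-ion electrospray LC/MS/MS. Main protocol sampled at 0.08/0.25–24 h, n=3 rats per time point. A variant oral-only arm used n=6 rats with samples at 0.5, 1, 2, 3, 4 and 6 h.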

Rattus norvegicus [15] = test: Plasma concentration in Fischer 344 rat at 10 mg/kg, po after 1 hrs; assay type: ADME, organism-based; set-up: dose 10 mg/kg, route oral; settings: in vivo; procedure, shortened: as §3
Rattus norvegicus [16] = test: Plasma concentration in Fischer 344 rat at 10 mg/kg, po after 2 hrs; assay type: ADME, organism-based; set-up: dose 10 mg/kg, route oral; settings: in vivo; procedure, shortened: as §3
Rattus norvegicus [17] = test: Plasma concentration in Fischer 344 rat at 10 mg/kg, po after 3 hrs; assay type: ADME, organism-based; set-up: dose 10 mg/kg, route oral; settings: in vivo; procedure, shortened: as §3
Rattus norvegicus [18] = test: Plasma concentration in Fischer 344 rat at 10 mg/kg, po after 4 hrs; assay type: ADME, organism-based; set-up: dose 10 mg/kg, route oral; settings: in vivo; procedure, shortened: as §3
Rattus norvegicus [19] = test: Plasma concentration in Fischer 344 rat at 10 mg/kg, po after 6 hrs; assay type: ADME, organism-based; set-up: dose 10 mg/kg, route oral; settings: in vivo; procedure, shortened: as §3
Rattus norvegicus [20] = test: (§4) AUC (0-24h) in Fischer 344 rat at 10 mg/kg, po; assay type: ADME, organism-based, Plasma; set-up: time < 24 hr, dose 10 mg/kg, route oral; settings: rat, in vivo, 24 h
Procedure, shortened: (§5)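 Male Fischer 344 rats fasted overnight, food returned 4 h post dose, water ad libitum. Doses were in water brought to pH 7 with NaOH, given i.v. (2.5 or 10 mg/kg) or p.o. (10 mg/kg). Nine rats per dose group, three per time point, with blood taken over 0.08–24 h. Plasma measured by LC/MS/MS.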

Rattus norvegicus [21] = test: Cmax in Fischer 344 rat at 10 mg/kg, po; assay type: ADME, organism-based; set-up: dose 10 mg/kg, route oral; settings: in vivo; procedure, shortened: as §5
Rattus norvegicus [22] = test: (§6) Tmax in Fischer 344 rat at 10 mg/kg, po; assay type: ADME, organism-based; set-up: dose 10 mg/kg, route oral; settings: rat, in vivo; procedure, shortened: as §5
[23] = Plasma concentration in Fischer 344 rat after 1 hr; assay type: ADME, organism-based; procedure, shortened: as §3
[24] = Plasma concentration in Fischer 344 rat after 3 hrs; assay type: ADME, organism-based; procedure, shortened: as §3
[25] = Plasma concentration in Fischer 344 rat after 8 hrs; assay type: ADME, organism-based; procedure, shortened: as §3
Rattus norvegicus [26] = test: Reduction of PCP-induced ambulations in Sprague-Dawley rat at 3 mg/kg, po; assay type: functional; set-up: scale not given: the % may be the effect or the level left
Procedure, shortened: (§7)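 Male Sprague-Dawley rats (225-274 g) fasted 12-18 h and habituated 30 min to the test cage. Test drug or vehicle was given orally 2 h before PCP (5 mg/kg s.c.) or 0.9% NaCl. Horizontal photobeam breaks were counted over 60 min, n=8-13 per group.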

Rattus norvegicus [27] = test: Reduction of PCP-induced ambulations in Sprague-Dawley rat at 10 mg/kg, po; assay type: functional; set-up: scale not given: the % may be the effect or the level left; procedure, shortened: as §7
Rattus norvegicus [28] = test: Inhibition of PCP-induced ambulations in Sprague-Dawley rat after oral administration; assay type: functional; procedure, shortened: as §7
[29] = as §4; assay type: ADME, organism-based, Plasma; set-up: time < 24 hr, dose 10 mg/kg, route oral; settings: Fischer 344, rat, plasma; procedure, shortened: as §5
[30] = AUC (0-24h) in Fischer 344 rat at 2.5 mg/kg, iv; assay type: ADME, organism-based; set-up: time < 24 hr, dose 2.5 mg/kg, route intravenous; settings: plasma; procedure, shortened: as §5
Rattus norvegicus [31] = test: Cmax in Fischer 344 rat at 2.5 mg/kg, iv; assay type: ADME, organism-based; set-up: dose 2.5 mg/kg, route intravenous; settings: in vivo; procedure, shortened: as §5
[32] = as §6; assay type: ADME, organism-based; set-up: dose 10 mg/kg, route oral; settings: Fischer 344, rat, in vivo; procedure, shortened: as §5
[33] = Tmax in Fischer 344 rat at 2.5 mg/kg, iv; assay type: ADME, organism-based; set-up: dose 2.5 mg/kg, route intravenous; settings: in vivo; procedure, shortened: as §5
[34] = Oral bioavailability in Fischer 344 rat at 10 mg/kg, po; assay type: ADME, organism-based; settings: in vivo; procedure, shortened: as §5
Rattus norvegicus [35] = test: AUC (0-24h) in Fischer 344 rat at 10 mg/kg, po; settings: in vivo

Sequence of Metabotropic glutamate receptor 4 (Homo sapiens) (Q14833 whole entry): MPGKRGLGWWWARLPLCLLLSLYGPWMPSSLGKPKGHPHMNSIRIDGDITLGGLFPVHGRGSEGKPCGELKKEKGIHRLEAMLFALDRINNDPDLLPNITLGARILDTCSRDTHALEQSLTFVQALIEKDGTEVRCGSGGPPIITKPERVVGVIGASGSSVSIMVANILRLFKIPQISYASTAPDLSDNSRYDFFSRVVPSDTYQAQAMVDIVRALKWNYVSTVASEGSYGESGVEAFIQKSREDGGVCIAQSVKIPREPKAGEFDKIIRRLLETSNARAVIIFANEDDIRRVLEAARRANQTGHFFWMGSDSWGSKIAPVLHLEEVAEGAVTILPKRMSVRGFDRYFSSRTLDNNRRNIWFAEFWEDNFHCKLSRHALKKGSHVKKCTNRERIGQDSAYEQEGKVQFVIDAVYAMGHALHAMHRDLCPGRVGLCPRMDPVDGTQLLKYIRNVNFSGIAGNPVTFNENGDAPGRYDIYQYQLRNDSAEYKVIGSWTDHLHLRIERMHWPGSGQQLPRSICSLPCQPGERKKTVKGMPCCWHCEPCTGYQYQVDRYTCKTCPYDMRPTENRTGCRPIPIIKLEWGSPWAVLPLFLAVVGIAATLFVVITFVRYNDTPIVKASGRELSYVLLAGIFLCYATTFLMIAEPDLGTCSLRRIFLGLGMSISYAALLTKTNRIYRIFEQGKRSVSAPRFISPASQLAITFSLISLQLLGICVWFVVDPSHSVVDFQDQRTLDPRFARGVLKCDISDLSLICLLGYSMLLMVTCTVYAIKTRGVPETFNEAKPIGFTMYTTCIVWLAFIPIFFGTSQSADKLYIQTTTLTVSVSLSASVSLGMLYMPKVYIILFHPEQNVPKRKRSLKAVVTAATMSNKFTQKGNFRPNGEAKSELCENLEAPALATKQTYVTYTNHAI
Sequence of Metabotropic glutamate receptor 1 (Homo sapiens) (Q13255 19-1194 limits assumed): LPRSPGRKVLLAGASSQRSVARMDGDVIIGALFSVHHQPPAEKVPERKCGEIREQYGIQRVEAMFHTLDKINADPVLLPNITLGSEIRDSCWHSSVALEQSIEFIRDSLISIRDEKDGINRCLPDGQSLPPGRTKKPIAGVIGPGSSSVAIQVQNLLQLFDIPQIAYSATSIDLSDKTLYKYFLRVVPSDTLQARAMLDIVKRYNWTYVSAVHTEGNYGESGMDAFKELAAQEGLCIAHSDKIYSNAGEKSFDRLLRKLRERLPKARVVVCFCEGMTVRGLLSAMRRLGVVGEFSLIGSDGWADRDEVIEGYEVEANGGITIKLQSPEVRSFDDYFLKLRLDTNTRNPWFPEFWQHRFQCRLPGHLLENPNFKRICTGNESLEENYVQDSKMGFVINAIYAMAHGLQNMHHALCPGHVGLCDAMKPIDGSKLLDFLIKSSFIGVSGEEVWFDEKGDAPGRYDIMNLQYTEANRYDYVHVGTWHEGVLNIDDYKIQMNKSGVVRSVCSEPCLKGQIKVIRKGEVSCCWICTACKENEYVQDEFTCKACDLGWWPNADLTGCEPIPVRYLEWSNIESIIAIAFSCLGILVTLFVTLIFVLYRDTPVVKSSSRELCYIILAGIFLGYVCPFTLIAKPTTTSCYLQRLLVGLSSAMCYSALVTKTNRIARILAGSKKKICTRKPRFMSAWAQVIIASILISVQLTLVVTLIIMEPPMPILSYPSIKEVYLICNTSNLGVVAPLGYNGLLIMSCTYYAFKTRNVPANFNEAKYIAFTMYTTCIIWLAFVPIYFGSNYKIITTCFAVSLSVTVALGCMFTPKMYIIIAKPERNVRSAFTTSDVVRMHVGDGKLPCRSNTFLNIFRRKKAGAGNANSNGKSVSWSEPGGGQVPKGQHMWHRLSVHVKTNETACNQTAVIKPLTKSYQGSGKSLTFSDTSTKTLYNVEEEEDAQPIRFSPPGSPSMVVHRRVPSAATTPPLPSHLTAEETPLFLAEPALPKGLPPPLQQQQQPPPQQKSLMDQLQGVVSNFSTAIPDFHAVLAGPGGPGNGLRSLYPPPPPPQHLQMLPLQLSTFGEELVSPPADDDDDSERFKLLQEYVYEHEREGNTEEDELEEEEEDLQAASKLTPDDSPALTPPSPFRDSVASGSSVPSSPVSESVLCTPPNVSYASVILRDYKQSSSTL
T1 sequence (Q14832 whole entry): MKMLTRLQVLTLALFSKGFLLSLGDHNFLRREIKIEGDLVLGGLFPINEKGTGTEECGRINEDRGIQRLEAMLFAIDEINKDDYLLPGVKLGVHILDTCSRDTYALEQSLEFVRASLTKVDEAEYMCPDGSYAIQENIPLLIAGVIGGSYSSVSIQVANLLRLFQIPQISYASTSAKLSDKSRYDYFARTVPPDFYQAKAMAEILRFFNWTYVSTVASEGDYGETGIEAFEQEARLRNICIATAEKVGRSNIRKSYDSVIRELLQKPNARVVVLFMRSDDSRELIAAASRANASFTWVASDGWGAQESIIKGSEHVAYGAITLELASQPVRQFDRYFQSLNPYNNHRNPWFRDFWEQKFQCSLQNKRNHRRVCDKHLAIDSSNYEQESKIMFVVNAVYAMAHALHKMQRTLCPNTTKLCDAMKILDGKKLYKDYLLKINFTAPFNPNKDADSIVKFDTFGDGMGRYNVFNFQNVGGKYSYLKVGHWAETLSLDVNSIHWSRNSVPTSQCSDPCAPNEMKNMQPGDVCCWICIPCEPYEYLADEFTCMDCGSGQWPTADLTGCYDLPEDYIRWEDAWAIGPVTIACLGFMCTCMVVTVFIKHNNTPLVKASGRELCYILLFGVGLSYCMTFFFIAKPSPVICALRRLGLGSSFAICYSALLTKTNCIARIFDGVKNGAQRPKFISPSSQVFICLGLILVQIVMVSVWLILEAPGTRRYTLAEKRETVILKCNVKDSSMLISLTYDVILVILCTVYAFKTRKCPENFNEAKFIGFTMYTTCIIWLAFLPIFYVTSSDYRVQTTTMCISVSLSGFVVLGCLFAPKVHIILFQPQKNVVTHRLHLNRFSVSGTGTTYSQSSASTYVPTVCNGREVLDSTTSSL
T2 sequence (Q14416 whole entry): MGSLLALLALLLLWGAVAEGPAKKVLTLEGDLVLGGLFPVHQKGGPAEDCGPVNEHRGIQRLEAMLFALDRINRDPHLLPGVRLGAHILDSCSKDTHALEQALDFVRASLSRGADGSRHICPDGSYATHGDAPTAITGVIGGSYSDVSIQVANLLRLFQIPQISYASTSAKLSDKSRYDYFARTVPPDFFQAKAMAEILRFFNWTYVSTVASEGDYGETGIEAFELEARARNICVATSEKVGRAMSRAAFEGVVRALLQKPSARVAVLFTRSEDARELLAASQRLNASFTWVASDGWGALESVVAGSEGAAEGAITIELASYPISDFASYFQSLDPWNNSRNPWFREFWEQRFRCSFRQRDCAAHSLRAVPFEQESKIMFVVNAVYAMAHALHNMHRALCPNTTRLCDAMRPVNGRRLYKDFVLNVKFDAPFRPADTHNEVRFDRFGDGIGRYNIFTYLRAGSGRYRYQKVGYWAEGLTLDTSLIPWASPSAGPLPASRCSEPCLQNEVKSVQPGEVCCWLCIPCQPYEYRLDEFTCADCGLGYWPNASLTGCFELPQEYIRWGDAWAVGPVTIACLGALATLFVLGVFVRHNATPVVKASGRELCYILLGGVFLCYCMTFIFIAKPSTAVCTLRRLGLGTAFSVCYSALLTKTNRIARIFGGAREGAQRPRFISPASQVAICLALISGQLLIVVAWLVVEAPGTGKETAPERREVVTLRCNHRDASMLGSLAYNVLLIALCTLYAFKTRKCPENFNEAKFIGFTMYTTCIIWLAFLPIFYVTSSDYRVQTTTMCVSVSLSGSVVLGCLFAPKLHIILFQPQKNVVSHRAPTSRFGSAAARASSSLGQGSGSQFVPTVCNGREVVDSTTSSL
Sequence of Metabotropic glutamate receptor 7 (Homo sapiens) (Q14831 whole entry): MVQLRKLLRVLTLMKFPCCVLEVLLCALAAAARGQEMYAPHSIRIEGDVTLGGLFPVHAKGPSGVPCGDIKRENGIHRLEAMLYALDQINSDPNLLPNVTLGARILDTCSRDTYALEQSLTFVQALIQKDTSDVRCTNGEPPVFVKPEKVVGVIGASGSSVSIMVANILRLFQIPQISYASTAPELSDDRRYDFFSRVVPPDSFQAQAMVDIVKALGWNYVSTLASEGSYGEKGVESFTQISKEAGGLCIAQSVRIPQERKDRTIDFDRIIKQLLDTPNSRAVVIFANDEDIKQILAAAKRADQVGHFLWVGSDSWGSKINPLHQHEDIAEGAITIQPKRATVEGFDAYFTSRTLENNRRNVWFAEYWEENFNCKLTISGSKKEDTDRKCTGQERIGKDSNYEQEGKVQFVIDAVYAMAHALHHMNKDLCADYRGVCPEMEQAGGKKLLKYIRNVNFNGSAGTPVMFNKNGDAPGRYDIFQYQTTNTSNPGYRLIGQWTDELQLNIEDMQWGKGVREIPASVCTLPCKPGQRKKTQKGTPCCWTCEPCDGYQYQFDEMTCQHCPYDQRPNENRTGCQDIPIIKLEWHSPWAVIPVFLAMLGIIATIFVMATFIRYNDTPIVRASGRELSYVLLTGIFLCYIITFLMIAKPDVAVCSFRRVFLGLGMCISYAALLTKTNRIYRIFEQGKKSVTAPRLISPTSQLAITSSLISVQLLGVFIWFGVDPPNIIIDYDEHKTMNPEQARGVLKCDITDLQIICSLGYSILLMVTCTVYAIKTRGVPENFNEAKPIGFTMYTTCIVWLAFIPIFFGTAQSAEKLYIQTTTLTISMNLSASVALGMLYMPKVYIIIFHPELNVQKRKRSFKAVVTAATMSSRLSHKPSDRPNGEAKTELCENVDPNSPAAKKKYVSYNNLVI

| SMILES | EC50 [1] | Ki [3] | EC50 [4] | EC50 [5] | Activity [6] | Activity [7] | Activity [8] | Activity [9] | Activity [10] | Activity [11] | Activity [12] | Activity [13] | Cmax (Rattus norvegicus [21]) | further results |
| --- | --- | --- | --- | --- | --- | --- | --- | --- | --- | --- | --- | --- | --- | --- |
| N[C@@]1(C(=O)O)C[S+]([O-])[C@H]2[C@H](C(=O)O)[C@H]21 (stereo in doubt; (-)-11) [listing 1 of 2 here] | – | – | – | – | – | – | – | – | – | – | – | – | 0.4 µg/mL | Cp (Rattus norvegicus [14]): 325 ng/mL; Cp (Rattus norvegicus [15]): 367 ng/mL; Cp (Rattus norvegicus [16]): 258 ng/mL; Cp (Rattus norvegicus [17]): 229 ng/mL; Cp (Rattus norvegicus [18]): 77 ng/mL; Cp (Rattus norvegicus [19]): 71.8 ng/mL; AUC (Rattus norvegicus [20]): 1.1 µg·h/mL; Tmax (Rattus norvegicus [22]): 1 h |
| N[C@@]1(C(=O)O)C[S+]([O-])[C@H]2[C@H](C(=O)O)[C@H]21 (stereo in doubt; (-)-11) [listing 2 of 2 here] | – | – | – | – | – | – | – | – | inactive | inactive | inactive | inactive | – | – |
| N[C@@]1(C(=O)O)CS(=O)(=O)[C@H]2[C@H](C(=O)O)[C@H]21 [LY404039] | 48 nM | 92 nM | 23.4 nM | 47.8 µM | inactive | inactive | inactive | inactive | inactive | inactive | inactive | inactive | 4 µg/mL | concentration at 1 h [23]: 4000 ng/mL; concentration at 3 h [24]: > 500 ng/mL; concentration at 8 h [25]: < 10 ng/mL; Activity (Rattus norvegicus [26]): 91%; Activity (Rattus norvegicus [27]): 91%; ED50 (Rattus norvegicus [28]): 2.5 mg/kg; AUC(0-t) at 24 h [29]: 7200 ng·h/mL; AUC(0-t) at 24 h [30]: 2900 ng·h/mL; Cmax (Rattus norvegicus [31]): 7.5 µg/mL; Tmax [32]: 1 h; Tmax [33]: 0 h; bioavailability [34]: 63%; AUC (Rattus norvegicus [35]): 7.2 µg/mL |

Further lines, with some results ahead:

| EC50 [1] | Ki [3] | EC50 [4] | EC50 [5] | Activity [6] | Activity [7] | Activity [8] | Activity [9] | Activity [10] | Activity [11] | Activity [12] | Activity [13] | Cmax (Rattus norvegicus [21]) | SMILES | further results |
| --- | --- | --- | --- | --- | --- | --- | --- | --- | --- | --- | --- | --- | --- | --- |
| 210 nM | 447 nM | 18.1 nM | > 100 µM | – | – | – | – | – | – | – | – | – | N[C@@]1(C(=O)O)C[S+]([O-])[C@H]2[C@H](C(=O)O)[C@H]21 (stereo in doubt; (-)-10) [listing 1 of 2 here] | Ki [2]: 508 nM |
| – | – | – | – | inactive | inactive | inactive | inactive | inactive | inactive | inactive | inactive | – | N[C@@]1(C(=O)O)C[S+]([O-])[C@H]2[C@H](C(=O)O)[C@H]21 (stereo in doubt; (-)-10) [listing 2 of 2 here] | – |
